Results reported in ChEMBL document CHEMBL1133298, “N1-Arylsulfonyl-N2-(1-aryl)ethyl-3-phenylpropane-1,2-diamines as novel calcimimetics acting on the calcium sensing receptor” (Bioorg Med Chem Lett, 2000).

Molecular target: T1, Extracellular calcium-sensing receptor (Rattus norvegicus) (UniProt P48442)
T1 sequence (whole entry): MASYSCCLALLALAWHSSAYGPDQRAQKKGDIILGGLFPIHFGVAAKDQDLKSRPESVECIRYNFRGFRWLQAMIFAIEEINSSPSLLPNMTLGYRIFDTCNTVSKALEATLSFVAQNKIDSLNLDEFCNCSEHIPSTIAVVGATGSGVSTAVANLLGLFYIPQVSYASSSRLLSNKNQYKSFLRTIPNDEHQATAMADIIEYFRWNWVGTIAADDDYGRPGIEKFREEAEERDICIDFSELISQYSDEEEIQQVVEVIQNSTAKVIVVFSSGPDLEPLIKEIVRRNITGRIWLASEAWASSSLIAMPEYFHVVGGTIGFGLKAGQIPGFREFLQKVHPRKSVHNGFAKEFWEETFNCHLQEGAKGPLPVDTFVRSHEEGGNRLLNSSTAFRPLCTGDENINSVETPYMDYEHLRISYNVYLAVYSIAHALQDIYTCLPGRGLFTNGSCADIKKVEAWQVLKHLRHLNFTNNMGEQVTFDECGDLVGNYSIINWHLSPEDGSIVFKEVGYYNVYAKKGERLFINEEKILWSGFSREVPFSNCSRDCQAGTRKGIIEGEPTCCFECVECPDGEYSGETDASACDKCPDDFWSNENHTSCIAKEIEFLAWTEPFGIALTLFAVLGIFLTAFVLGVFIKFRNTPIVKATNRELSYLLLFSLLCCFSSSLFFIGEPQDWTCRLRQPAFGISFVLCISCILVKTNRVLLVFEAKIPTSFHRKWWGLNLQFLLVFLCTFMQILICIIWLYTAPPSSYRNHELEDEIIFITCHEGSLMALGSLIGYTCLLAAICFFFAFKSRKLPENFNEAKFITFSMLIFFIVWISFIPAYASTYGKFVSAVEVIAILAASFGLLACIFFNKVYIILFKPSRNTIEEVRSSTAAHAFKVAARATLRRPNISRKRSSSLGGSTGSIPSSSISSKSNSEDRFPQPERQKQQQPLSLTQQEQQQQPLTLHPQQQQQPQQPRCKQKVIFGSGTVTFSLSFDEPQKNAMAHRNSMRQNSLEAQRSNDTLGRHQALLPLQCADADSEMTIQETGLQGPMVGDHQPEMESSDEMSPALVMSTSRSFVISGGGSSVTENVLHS
Assay: Compound was evaluated for accumulation of [3H]- IP in CHO (CaSR) cells expressing rat cloned calcium sensing receptor
Type: functional, cell-based
Summary of the method: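 CHO cells stably transfected with calcium sensing receptor cloned from rat brain. Grown in basal Ham's F-12 (0.3 mM Ca2+, 0.6 mM Mg2+) and prelabeled overnight with 0.5 µCi/mL myo-[3H]inositol. Drugs were made up at 10 mM in ethanol (stock), diluted in basal medium and tested at 10 µM with 2 mM extracellular Ca2+ at 37 °C. [3H]IP accumulation (phospholipase C activity) is given as % of the maximal response to 10 mM Ca2+, mean ±S.E.M.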

Row | Compound | Accumulation
1 | CC(NCC(Cc1ccccc1)NS(=O)(=O)c1ccccc1)c1cccc2ccccc12 (centres undefined) | 78%
2 | COc1ccc(CC(CNC(C)c2cccc3ccccc23)NS(=O)(=O)c2ccc(OC)cc2)cc1 (centres undefined) | 45%
3 | COc1ccc(S(=O)(=O)NC(CNC(C)c2cccc(OC)c2)Cc2ccccc2)cc1 (centres undefined) | 34%
4 | CC(NCC(Cc1ccccc1)NS(=O)(=O)c1ccc([N+](=O)[O-])cc1)c1ccccc1 (centres undefined) | 8%
5 | CC(NCC(Cc1ccccc1)NS(=O)(=O)c1ccc(C(F)(F)F)cc1)c1cccc2ccccc12 (centres undefined) | 27%
6 | Cc1ccc(S(=O)(=O)NC(CNC(C)c2cccc3ccccc23)Cc2ccccc2)cc1 (centres undefined) | 68%
7 | COc1cccc([C@@H](C)NCCCc2ccccc2Cl)c1 | 106%
8 | Cc1ccc(S(=O)(=O)NC(CNC(C)c2ccccc2)Cc2ccccc2)cc1 (centres undefined) | 16%
9 | CC(NCC(Cc1ccccc1)NS(=O)(=O)c1ccc(N)cc1)c1ccccc1 (centres undefined) | 2%
10 | CC(NCC(Cc1ccccc1)NS(=O)(=O)c1ccc([N+](=O)[O-])cc1)c1cccc2ccccc12 (centres undefined) | 28%
11 | CC(NCC(Cc1ccccc1)NS(=O)(=O)c1ccccc1Cl)c1cccc2ccccc12 (centres undefined) | 79%
12 | COc1cccc(C(C)NCC(Cc2ccccc2)NS(=O)(=O)c2ccc(C)cc2)c1 (centres undefined) | 36%
13 | CC(NCC(Cc1ccccc1)NS(=O)(=O)c1ccc(Cl)cc1)c1cccc2ccccc12 (centres undefined) | 38%
14 | COc1ccc(S(=O)(=O)NC(CNC(C)c2cccc3ccccc23)Cc2ccccc2)cc1 (centres undefined) | 80%
15 | COc1ccc(S(=O)(=O)NC(CNC(C)c2cccc3ccccc23)Cc2ccccc2OC)cc1 (centres undefined) | 65%
16 | CC(NCC(Cc1ccccc1)NS(=O)(=O)c1cccc(Cl)c1)c1cccc2ccccc12 (centres undefined) | 83%
17 | COc1ccc(S(=O)(=O)NC(CNC(C)c2cccc3ccccc23)Cc2ccc3c(c2)OCO3)cc1 (centres undefined) | 47%
18 | COc1ccc(S(=O)(=O)NC(CNC(C)c2cccc3ccccc23)Cc2ccccc2Cl)cc1 (centres undefined) | 60%
19 | COc1ccc(S(=O)(=O)NC(CNC(C)c2cccc3ccccc23)Cc2ccccc2)cc1OC (centres undefined) | 97%
